Only some compounds are listed: those with a hit (about 1.3% of all), similar ones and a draw of the others.
Keap1 Nrf2 FP: Keap1-Nrf2 protein-protein interaction inhibitors, primary screen, biochemical, fluorescence polarization, single point. Kelch-like ECH-associated protein 1 (Homo sapiens), Q14145. Keap1 Kelch-Nrf2 peptide fluorescence polarization, 1536-well. inhibition, % at 9.4 µM. 340,000 compounds, 0.15% hits; in the data active means inhibition above about 12%;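 further: human Keap1 Kelch domain with fluorescein labeled Nrf2 9mer peptide probe; higher means more block of Keap1 binding to Nrf2 peptide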
Target sequence (Q14145 whole entry, looked up, the tested form may be a part): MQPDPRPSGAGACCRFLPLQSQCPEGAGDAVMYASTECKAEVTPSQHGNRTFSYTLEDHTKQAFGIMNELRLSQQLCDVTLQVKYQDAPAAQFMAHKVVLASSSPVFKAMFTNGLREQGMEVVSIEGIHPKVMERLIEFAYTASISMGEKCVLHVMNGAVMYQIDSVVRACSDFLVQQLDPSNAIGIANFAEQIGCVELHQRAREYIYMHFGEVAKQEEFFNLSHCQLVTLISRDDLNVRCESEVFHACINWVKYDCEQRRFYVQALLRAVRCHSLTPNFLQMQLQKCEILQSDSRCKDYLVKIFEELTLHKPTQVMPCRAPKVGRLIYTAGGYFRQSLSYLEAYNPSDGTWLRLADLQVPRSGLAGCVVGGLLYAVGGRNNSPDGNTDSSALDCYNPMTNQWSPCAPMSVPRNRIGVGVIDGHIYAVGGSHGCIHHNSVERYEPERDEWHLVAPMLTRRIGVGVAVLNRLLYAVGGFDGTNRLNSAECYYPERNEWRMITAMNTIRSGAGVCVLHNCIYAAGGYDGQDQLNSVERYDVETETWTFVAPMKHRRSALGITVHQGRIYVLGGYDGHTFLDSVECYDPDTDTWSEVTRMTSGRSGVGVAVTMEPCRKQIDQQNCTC
CAL PDZ FP-1: CAL PDZ peptide-binding inhibitors, primary screen, biochemical, fluorescence polarization, Cer-tagged CAL PDZ, HTS; Golgi-associated PDZ and coiled-coil motif-containing protein (Homo sapiens), Q9HD26; purified CAL PDZ, TMR-peptide fluorescence polarization, 1 h; inhibition, % at 20 µM; 330,000 compounds, 0.02% hits; AID 504414, 2011;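 active means highest replicate inhibition of at least 40%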
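Test system: tagged CAL PDZ domain / Buffer or medium: sodium phosphate/NaCl buffer pH 7.4 with TCEP, IgG, Thesit / Reagent: TMR-labelled reporter peptide T*-PRC34 bound in PDZ groove / Compound dosing: single point, 20 µM / Schedule: 1 h incubation at room temperature before polarization reading / Technique: fluorescence polarization (mP) / Benchmarks: unlabelled peptide, DMSO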
CAL PDZ FP-2: untagged CAL PDZ binding inhibitors, primary screen, biochemical, fluorescence polarization, HTS; Golgi-associated PDZ and coiled-coil motif-containing protein (Homo sapiens), Q9HD26; 300,000 compounds, 0.92% hits; purified CAL PDZ, TMR-peptide fluorescence polarization, 1 h; AID 602252, 2012; inhibition, % at 24.9 µM;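 active means mean inhibition of at least 30% with at least half of replicates also reaching 30%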
RTF Ca sens inh: cardiac RTF calcium sensitivity inhibitors, primary screen, biochemical, IANBD-TnC fluorescence, EC70 calcium | Troponin I, cardiac muscle (Homo sapiens) + Troponin T, cardiac muscle (Homo sapiens) + … | IANBD-labeled cardiac RTF, Ca2+ fluorescence | inhibition, % at 7.15 µM | 340,000 compounds, 0.12% hits;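 active means inhibition above the mean inhibition of all tested compounds plus 3 SD, cut at about 17% in these data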;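 further: assay run at fixed EC70 calcium of 1.6 mM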
RTF Ca sens act: cardiac RTF calcium sensitivity activators, primary screen, biochemical, IANBD-TnC fluorescence, EC20 calcium. Troponin I, cardiac muscle (Homo sapiens) + Troponin T, cardiac muscle (Homo sapiens) + …. IANBD-labeled TnC RTF fluorescence at EC20 calcium; 0% EC20 calcium, 100% full calcium. activation, % at 7.2 µM. 340,000 compounds, 0.24% hits. AID 493008, 2010;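 active means activation above the mean over all tested compounds plus 3 SD, cut at about 30% in these data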;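 further: rise in fluorescence read as greater calcium sensitivity of cardiac thin filaments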
LANA DNA inh: inhibitors of KSHV C-LANA binding to DNA, primary screen, biochemical, fluorescence polarization, FAM-LBS DNA, MBP-C-LANA, single point. Kaposi's sarcoma herpesvirus LANA C-terminal domain (residues 932-1162) DNA binding. inhibition, % at 9 µM. 340,000 compounds, 0.078% hits. AID 504423, 2011;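 active means highest replicate inhibition at or above 60% at 9 µM, even if other replicates fall short; inactive means all replicates below 60% inhibition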
Of the large screens only hits and unclear results are named; the others gave an inactive call.

O=C(COc1ccc(Br)cc1Cl)NC(=S)N1CCc2ccccc21	none
O=C1NC(=O)N(Cc2ccccc2)CC1Br (centres undefined)	CAL PDZ FP-2 31
O=C(COC(=O)c1ccncc1)Nc1cc(S(=O)(=O)N2CCOCC2)ccc1Cl	none
O=S(=O)(c1cc(C(F)(F)F)ccc1Cl)N1CCN(c2ncnc3ccccc23)CC1	CAL PDZ FP-2 61.8
COCCCNC(=O)c1cc(S(=O)(=O)NCCCN2CCCC2=O)ccc1Cl	none
O=C(NNC(=O)c1ccccc1Br)c1ccccc1Cl	none (no result: CAL PDZ FP-2)
CCOC(=O)C1(CCOc2ccccc2)CCN(Cc2nccn2CC)CC1	CAL PDZ FP-2 33
CCOC(=O)C1CCCN(C(=O)Cn2cnc3sc(C)c(S(=O)(=O)N4CCOCC4)c3c2=O)C1 (centres undefined)	none
CC1C/C(=C\c2ccccc2[N+](=O)[O-])c2nc3ccccc3c(C(=O)O)c2C1 (centres undefined)	CAL PDZ FP-2 48.9
CCN(CC)c1ccc(/C=C/c2cc(-c3ccccc3)c3ccccc3n2)cc1	RTF Ca sens act 320
O=C(O)c1cccc(Nc2ccncc2[N+](=O)[O-])c1	none
O/C=c1\ccc2cccc3nc(C(F)(F)F)nc1c23	RTF Ca sens act 124.1
NC(=S)NNC(=O)c1ccccc1Cl	CAL PDZ FP-2 34
CN(C)C(CNC(=O)c1cccc(S(=O)(=O)Nc2ccccc2Cl)c1)c1ccco1 (centres undefined)	CAL PDZ FP-2 32
O=C(Nc1ccc(S(=O)(=O)NCc2ccco2)cc1)c1cccc(F)c1	none
O=C(CCN=C1NS(=O)(=O)c2ccccc21)OCc1ccccc1	none
COc1ccc2nc(C)cc(NCc3ccc(F)cc3)c2c1	RTF Ca sens act 69
COc1ccc2nc(-c3ccccc3)cc(C(=O)OCC(=O)NC3CC3)c2c1	none (no result: Keap1 Nrf2 FP, LANA DNA inh)
CN(C(=O)c1cc2ccccc2oc1=O)C1(C)CCS(=O)(=O)C1 (centres undefined)	CAL PDZ FP-2 47.4
COc1ccccc1NC(=O)c1cccc(N2C(=O)C3C4C=CC(C4)C3C2=O)c1 (centres undefined)	CAL PDZ FP-2 50
CC[C@]12c3[nH]c4cc(-c5ccco5)ccc4c3CCN1C(=O)[C@@H](CC(=O)NCCCn1ccnc1)C[C@@H]2C(=O)N1CCN(C(=O)c2ccco2)CC1	none
COc1ccc(S(=O)(=O)N2CCC(C(=O)NCCC(=O)Nc3cccc(Cl)c3)CC2)cc1	CAL PDZ FP-2 40.7
COc1cc2c(cc1OC)CN(c1nc(-c3cccnc3)nc3ccccc13)CC2	CAL PDZ FP-2 71
Cc1c(NS(=O)(=O)c2ccccc2F)c(=O)n(-c2ccccc2)n1C	none
c1cc(-c2nnc(-c3ccncc3)o2)ccn1	CAL PDZ FP-2 49 (no result: CAL PDZ FP-1)
C=CCOC(=O)C1=C(C)NC(C)=C(C(=O)OCC=C)C1c1ccc(C)o1	none
CC(=O)C[C@H](O)CC(=O)[C@@H]1OC(=O)[C@H](C)C/C=C\Cc2ccccc21	none
CCN(CC)C(=O)[C@H]1C[C@H](CC(=O)NCCc2ccccn2)C(=O)N2CCc3c([nH]c4cc(-c5ccco5)ccc34)[C@]12C	Keap1 Nrf2 FP active
CC(=O)c1cccc(NC(=O)c2cc(=O)c3ccccc3o2)c1	CAL PDZ FP-2 50
Cc1ccc(CNS(=O)(=O)c2ccc3c(c2)CCN3C(=O)CCCC(=O)O)cc1	CAL PDZ FP-2 34
CC(C)NC(=O)/C(C#N)=C\c1ccc(N(C)C)o1	RTF Ca sens act 63.6
CC(C)(C)SCCNC(=O)c1ccc(CN2CCc3ccccc3C2)cc1	none
COc1ccc2cc(N3CCCC3=O)ccc2c1	CAL PDZ FP-2 84.9
CN(C)S(=O)(=O)c1cccc(NC(=O)CN2C(=O)NC3(CCc4ccccc4C3)C2=O)c1 (centres undefined)	none
CC1C=CC=CC=CC=CC=CC=CC=CC(OC2OC(C)C(O)C(N)C2O)CC2OC(O)(CC(O)CC(O)C(O)CCC(O)CC(O)CC(=O)OC(C)C(C)C1O)CC(O)C2C(=O)O (centres undefined)	LANA DNA inh 67.6
CCC(=O)N1CCc2cc(S(=O)(=O)NCCC(=O)NCc3ccc(F)cc3)ccc21	CAL PDZ FP-2 37
O=C(COc1ccccc1[N+](=O)[O-])c1ccccc1	none
CC(C)[C@H](NC(=O)c1ccc([N+](=O)[O-])cc1Cl)C(=O)N1CCN(C/C=C/c2ccccc2)CC1	none
